NR2E3 ag-1: activates human NR2E3 receptor. Q9Y5X4. CHO-S Gal4-NCOR/VP16-NR2E3 two-hybrid, luciferase. inhibition of corepressor binding, % at 3.98 µM. hit rate 0.35% among 360,000;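 active = inhibition above the mean of all tested compounds plus 3 SD, cut at about 70% in these data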;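 note: 0% = DMSO with NR2E3 transfected cells and 100% = cells lacking NR2E3 construct; higher means lower luciferase signal from less NR2E3 corepressor binding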
Target sequence (Q9Y5X4 whole entry, looked up, the tested form may be a part): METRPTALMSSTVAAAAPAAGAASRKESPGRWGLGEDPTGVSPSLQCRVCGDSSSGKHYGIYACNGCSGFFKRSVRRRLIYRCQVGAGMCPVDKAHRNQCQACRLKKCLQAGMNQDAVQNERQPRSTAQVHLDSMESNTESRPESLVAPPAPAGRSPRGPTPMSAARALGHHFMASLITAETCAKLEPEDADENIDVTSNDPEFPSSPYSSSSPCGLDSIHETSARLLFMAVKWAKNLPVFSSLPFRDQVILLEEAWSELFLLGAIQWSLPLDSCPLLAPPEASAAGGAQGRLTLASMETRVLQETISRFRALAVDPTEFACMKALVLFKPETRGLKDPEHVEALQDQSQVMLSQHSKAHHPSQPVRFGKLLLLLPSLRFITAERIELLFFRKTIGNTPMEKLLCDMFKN
miR-122 sensor: inhibitors of miR-122 in Huh7 cells | Huh7 miR-122 Renilla luciferase sensor, 48 h; neutral wells = 0, positive control = 100 | activation (reporter increase), % at 12.5 µM | hit rate 0.3% among 340,000;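 active = mean replicate activation score at least 90 and every replicate individually at or above 90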;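 note: higher luciferase means less miR-122 activity so hits act as miR-122 inhibitors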
NR2E3 ag-2: activates human photoreceptor nuclear receptor NR2E3 | hit rate 0.12% among 320,000 | GST-NR2E3/biotin-RetCOR TR-FRET, 1536-well | inhibition of corepressor binding, % at 4.78 µM | Q9Y5X4;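 active = percent inhibition above the cutoff of mean plus 3 SD of all tested compounds, set per screening campaign, cut at about 20% in these data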;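 note: 0% = DMSO wells and 100% = biotin wells as full block of FRET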
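System: GST-tagged NR2E3 plus biotinylated RetCOR corepressor; Amount: 1.35 nM GST-tagged NR2E3 final; Dosing: single nominal compound dose of 4.8 µM; Schedule: 5 h incubation at 4 °C; Technique: TR-FRET with europium anti-GST and streptavidin-D2, 340 nm excitation; Controls: biotin wells as high control, 0.6% DMSO wells as low control.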
FGF22 binding: FGF22 (human) thermal shift binding | Q9HCT0 | recombinant FGF22 thermal shift, SYPRO orange fluorescence; percent of sucrose octasulfate shift, DMSO zero | activity (Tm shift, normalised), % at 9.99 µM | hit rate 1.5% among 340,000;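 active = mean Tm shift, scaled 0 neutral to 100 positive control, at about 1.3% or above, every replicate too, limit read from the data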
Target sequence (Q9HCT0 whole entry, looked up): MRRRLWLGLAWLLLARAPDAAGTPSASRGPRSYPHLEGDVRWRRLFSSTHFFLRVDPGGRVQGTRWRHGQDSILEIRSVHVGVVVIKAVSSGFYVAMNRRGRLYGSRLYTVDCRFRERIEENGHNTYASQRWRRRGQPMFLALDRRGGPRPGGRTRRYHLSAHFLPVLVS
697 NFkB inh: lowers PMA/ionomycin-induced NF-kB signal in 697 B cells | 697 B-cell NF-kB luciferase reporter, 16 h | inhibition, % at 4 µM | hit rate 0.33% among 330,000 | AID 435022; in the data active = inhibition above about 35%
Jurkat NFkB inh: lowers PMA/ionomycin-induced NF-kB signal in Jurkat cells; PMA/ionomycin-induced NF-kB luciferase reporter, luminescence; inhibition, % at 4 µM; hit rate 0.53% among 330,000; AID 435003; in the data active = inhibition above about 50%
Numbers without * were called inactive; · = not tested or not shown; [ ] = remark or other dose. This is a sample that favours compounds with a hit; in the whole collection about 2.2% have one here.

SMILES	NR2E3 ag-1	miR-122 sensor	NR2E3 ag-2	FGF22 binding	697 NFkB inh	Jurkat NFkB inh
CO/N=C\CC(=O)Nc1ccc(Cl)cc1Cl	-41.6	·	4.4	42.9*	-23.3	14.0
C[C@H](O)C#Cc1cnc2c(c1)C(=O)N([C@@H](C)CO)C[C@H](C)[C@@H](CN(C)CC1CCCCC1)O2	·	-3.4[16.7 µM]	·	0.3	·	·
CN(C)c1nc(Cl)nc(N(C#N)CCOc2ccccc2)n1	-10.8	-4.2	0.9	43.4*	14.3	13.4
COc1cccc(NC(=S)Nc2cc(C(=O)O)ccc2N2CC3CC(C2)c2cccc(=O)n2C3)c1 (configuration not stated)	-7.7	·	1.2	3.3*	-2.2	-21.5
C[C@@H]1CCCCO[C@H](CN(C)C(=O)c2ccncc2)[C@@H](C)CN([C@H](C)CO)C(=O)c2cc(NS(=O)(=O)c3cn(C)cn3)ccc2O1	·	12.6[16.7 µM]	·	0.4	·	·
CCC(=O)Oc1ccc(C(=O)Nc2cccc(C(=O)NCC(C)C)c2)cc1	-20.8	·	-1.7	43.2*	-3.4	8.0
CCC(=O)/C=C1/Sc2ccccc2N1CC	13.2	-1.4	-1.0	·	13.6	7.6
COc1ccc(CNc2ncnc3sccc23)cc1OC	79.9*	·	2.0	-0.2	-8.5	30.4
O=C(COC(=O)Cc1ccc(Cl)cc1)Nc1c(F)cccc1F	-19.4	5.1	-1.3	44.2*	0.7	-9.4
CCN(CC(=O)Nc1cc(Cl)ccc1C)C(=O)COc1ccccc1F	3.9	·	4.0	43.8*	2.3	-9.0
COc1ccccc1N/C(=N/S(=O)(=O)c1ccc(Cl)cc1)c1ccccc1	-5.0	54.9	2.9	·	12.0	0.1
COC(=O)Cc1c(C)c2ccc(OC3CCCCC3=O)cc2oc1=O (configuration not stated)	-38.0	-2.5	·	-0.2	-12.9	-10.5
O=C(NCc1ccc(F)cc1)[C@H]1C[C@H]2C(=O)N3CCC[C@H]3C(=O)N2[C@H]1c1ccc(O)cc1	·	·	·	0.3	·	·
C[C@@H]1CN([C@@H](C)CO)S(=O)(=O)c2ccc(C3=CCCC3)cc2O[C@H]1CN(C)S(=O)(=O)c1ccc(F)cc1	·	-1.6[16.7 µM]	·	0.0	·	·
COc1ccc(CNC(=O)/C(C)=C\C(=O)O)cc1	-2.4	·	2.9	43.4*	8.9	-7.9
CC(C)(Cc1cccc(CC(C)(C)C(=O)O)c1)C(=O)O	23.7	1.4	-0.7	17.3*	3.8	0.2
NC(=O)c1cc(NC(=O)c2cc(Br)c(Br)s2)cc(C(N)=O)c1	-18.5	·	0.1	42.9*	9.0	5.6
COc1ccc(S(=O)(=O)N2C[C@H](O)COC[C@@H]3O[C@H](CC(=O)N[C@H]4CCN(Cc5ccccc5)C4)CC[C@H]32)cc1	·	-1.9[16.7 µM]	·	-0.5	·	·
Cc1ccc(OCC(O)Cn2c(=N)n(Cc3ccccc3)c3ccccc32)cc1 (configuration not stated)	37.3	-90.0	2.8	·	-45.7	11.5
CC1=NN(c2ccc(C(=O)O)cc2)C(=O)/C1=C\c1ccc(OC(=O)c2cccs2)cc1	-31.6	·	12.3	43.1*	-13.9	-3.5
Cc1cccc(OCC(=O)N2CCN(S(C)(=O)=O)CC2)c1	0.5	·	1.1	43.1*	16.1	7.8
C[C@H](CO)N1C[C@H](C)[C@H](CN(C)C(=O)c2ccccc2)OCCCC[C@H](C)Oc2ccc(NC(=O)Nc3ccc(F)cc3)cc2C1=O	·	21.1[16.7 µM]	·	0.5	·	·
O=C1c2ccccc2/C(=C\c2ccc(Br)s2)N1c1ccccc1	-12.2	4.5	·	0.1	3.8	6.7
N/C(=N\OC(=O)COc1ccc(Br)cc1Cl)c1ccncc1	-162.1	·	-2.4	0.2	·	·
Cn1c(=O)[nH]c(=O)c2cc(C(=O)c3cc(F)ccc3O)cnc21	-7.7	·	1.1	43.0*	-5.1	-5.3
SMILES	NR2E3 ag-1	miR-122 sensor	NR2E3 ag-2	FGF22 binding	697 NFkB inh	Jurkat NFkB inh
O=[N+]([O-])c1ccc(Nc2ccc(F)cc2)nc1	-29.6	·	-0.1	·	·	·
C[C@@H]1CCCCO[C@H](CN(C)C(=O)Nc2ccc(C(F)(F)F)cc2)[C@@H](C)CN([C@H](C)CO)C(=O)c2cc(NC(=O)Nc3ccc(C(F)(F)F)cc3)ccc2O1	·	29.5[16.7 µM]	·	1.4*	·	·
Cc1ccc(-n2c(SCC(=O)N3CCCc4ccccc43)nnc2-c2cccnc2)c(C)c1	4.6	-2.4	4.1	43.3*	4.5	7.3
O=C(C1CCCC1)N1C[C@H]2[C@@H](c3ccccc31)[C@H](CO)N2C(=O)c1ccccc1F	·	-10.0[16.7 µM]	·	-0.4	·	·
C[C@H](CO)N1C[C@H](C)[C@H](CN(C)C(=O)Nc2cc(F)ccc2F)Oc2cc(/C=C/c3ccccc3)ccc2S1(=O)=O	·	-9.0[16.7 µM]	·	2.0*	·	·
c1ccc(N2CCN(c3nc(-c4cccs4)nc4ccccc34)CC2)cc1	-40.7	·	0.9	43.4*	-21.1	-1.9
Cn1c(=S)[nH]c(=O)c2ncc(=O)[nH]c21	-8.8	·	1.1	43.5*	2.0	1.4
O=C(Nc1ccc(N2CCOCC2)c(S(=O)(=O)Nc2ccccc2Cl)c1)c1ccccc1	-15.9	·	1.1	-0.2	-8.0	7.3
Cc1ccc(C2CC(c3cccs3)=NN2S(=O)(=O)c2ccc(C)cc2)cc1 (configuration not stated)	-17.2	98.1*	-0.8	0.0	-9.4	14.2
CCCCNC(=O)Cc1ccc(Br)cc1	-7.0	·	3.1	43.7*	-6.5	-2.5
NC(=O)c1ccc(-n2nnnc2SCC(=O)c2ccc(O)c(O)c2)cc1	-3.4	128.7*	2.2	0.0	2.2	-11.5
O=S(=O)(Nc1cccc(S(=O)(=O)N2CCOCC2)c1)c1ccc(Cl)s1	5.7	24.1	-0.4	43.1*	14.4	-11.6
COc1ccc2nc(C)cc(Nc3ccccc3OC)c2c1	-20.3	-4.6	·	-0.1	·	·
O=C(O)CC1=C(Nc2ccccc2)C(=O)N(c2ccccc2)C1c1ccc(Br)cc1 (configuration not stated)	-14.2	2.4	-1.1	43.3*	-32.1	-39.8
c1ccc(-c2csc(-n3cccn3)n2)cc1	0.1	·	0.9	43.5*	-15.6	-26.4
CCOCC(=O)Nc1c(C(=O)N2CCN(c3ncccn3)CC2)oc2ccccc12	-12.9	125.3*	0.4	0.0	-1.1	-3.0
Cn1cnc(S(=O)(=O)N2CC[C@@H]3[C@H]2c2cc(-c4ccccc4F)ccc2N[C@@H]3CO)c1	·	-5.7[16.7 µM]	·	-0.3	·	·
O=C(Cc1ccccn1)NCC[C@@H]1CC[C@H](NS(=O)(=O)c2ccccc2)[C@@H](CO)O1	·	·	·	0.1	·	·
COc1cc(OC)cc(C(=O)OCC(=O)NCc2ccc3c(c2)OCO3)c1	2.8	·	-4.4	43.8*	22.7	1.9
COc1ccc(CC(=O)NNC(=O)c2cnccn2)cc1	5.8	7.4	4.4	0.0	9.9	6.8
O=C(CSc1ccc(Cl)cc1)NCc1ccncc1	-25.5	0.1	-3.6	43.0*	0.1	-1.8
COc1cc(/C=C(\CC(=O)O)c2nc3ccccc3s2)cc(OC)c1O	-22.2	-3.9	1.2	43.1*	-7.5	-16.3
O=C(CSc1nc2ccccc2o1)Nc1nccs1	-56.9	·	-0.1	2.3*	-2.4	1.4
COc1ccc(C(=O)/C=C/c2ccccc2)c(OC)c1	-71.4	10.7	3.0	0.0	-27.7	-22.1
O=C(NNc1c(F)c(F)cc(F)c1F)c1ccco1	-17.3	-0.4	·	-0.2	10.7	-16.7
CCNC(=O)[C@@H]1[C@@H](CO)[C@@H]2Cn3c(ccc(-c4ccc(OC)cc4)c3=O)[C@H]1N2CC	·	0.9[16.7 µM]	·	-0.2	·	·
Cc1cc(OCC(=O)N2CCc3ccccc3C2)c(C)cc1Br	-4.9	5.8	·	18.1*	-12.5	-10.2
CC(C)CN1CCN(Cc2cccn2-c2cccnc2)CC1CCO (configuration not stated)	-27.9	·	-3.4	43.0*	7.5	7.5
